Test [1] has as its system MT4. Nature of the test: Inhibitory potency of gp41 fragment against HIV-1 induced cytopathic effect in MT-4 cell assay at 20 uM. The test is classed as functional, Homo sapiens. To be noted: for inhibition at 20 µM: Homo sapiens, MT4. A digest of the protocol: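 MT4 cells (exponential growth) at 5×10^5 cells/mL infected with HIV-1 IIIB (100× TCID50) for 1 h at 37 °C, diluted 6-fold, added to serially diluted peptide in RPMI 1640/FCS medium; mock-infected controls. After 5 days at 37 °C, 5% CO2, cells lysed with Nonidet-40 and DNA content read by propidium iodide. Inhibition = restoration of infected-cell growth relative to uninfected controls; cytotoxicity measured in parallel.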
(In general: Protection from cytopathic effect is a common read-out in antiviral testing.)

Test [2] has as its system MT4. Nature of the test: Inhibitory potency of gp41 fragment against HIV-1 induced cytopathic effect in MT-4 cell assay at 100 uM. The test is classed as functional. To be noted: Homo sapiens.
Test [3] concerns MT4. Description: Inhibitory potency of gp41 fragment against HIV-1 induced cytopathic effect in MT-4 cell assay. The note with it: Homo sapiens. The test is classed as functional, cell-based.

Drawing on ChEMBL document CHEMBL1129074, “Inhibitors of human immunodeficiency virus type 1 derived from gp41 transmembrane protein: structure--activity studies” (J Med Chem, 1996), this text covers inhibition, IC50 and Inhibition for eleven compounds.

Peptide text beside a SMILES is read from it.

As for `CC[C@H](C)[C@H](NC(C)=O)C(=O)N[C@@H](CCC(=O)O)C(=O)N[C@@H](C)C(=O)N[C@@H](CCC(N)=O)C(=O)N[C@@H](CCC(N)=O)C(=O)N[C@@H](CC(C)C)C(=O)N[C@@H](CC(C)C)C(=O)N[C@@H](CCC(N)=O)C(=O)N[C@@H](CC(C)C)C(=O)N[C@H](C(=O)N[C@H](C(=O)N[C@@H](Cc1c[nH]c2ccccc12)C(=O)NCC(=O)N[C@H](C(=O)N[C@@H](CCCCN)C(=O)N[C@@H](CCC(N)=O)C(=O)N[C@@H](CC(C)C)C(=O)N[C@@H](CCC(N)=O)C(=O)N[C@@H](C)C(=O)N[C@@H](CCCN=C(N)N)C(=O)N[C@H](C(=O)N[C@@H](CC(C)C)C(=O)N[C@@H](C)C(=O)N[C@H](C(=O)N[C@@H](CCC(=O)O)C(=O)N[C@@H](CCCN=C(N)N)C(=O)N[C@@H](Cc1ccc(O)cc1)C(=O)N[C@@H](CC(C)C)C(=O)N[C@@H](CCCCN)C(=O)N[C@@H](CC(=O)O)C(=O)N[C@@H](CCC(N)=O)C(=O)O)C(C)C)[C@@H](C)CC)[C@@H](C)CC)C(C)C)[C@@H](C)O` (Ac-IEAQQLLQLTVWGIKQLQARILAVERYLKDQ-OH), the inhibition at 20 µM with MT4 [1] was 28%.
For `CC[C@H](C)[C@H](NC(=O)CNC(=O)[C@H](C)NC(=O)[C@@H](NC(=O)[C@@H](NC(=O)[C@H](C)NC(=O)[C@H](C)NC(=O)[C@H](CC(C)C)NC(=O)[C@H](CC(C)C)NC(=O)[C@H](C)NC(=O)[C@H](CCC(N)=O)NC(=O)[C@H](CCC(N)=O)NC(=O)[C@H](C)NC(=O)[C@H](CCC(=O)O)NC(=O)[C@@H](NC(=O)[C@H](C)NC(=O)[C@H](CCCN=C(N)N)NC(=O)[C@H](CC(C)C)NC(=O)[C@H](CC(C)C)NC(=O)[C@H](CC(N)=O)NC(=O)[C@H](CC(N)=O)NC(C)=O)[C@@H](C)CC)[C@@H](C)O)C(C)C)C(=O)N[C@@H](C)C(=O)N[C@@H](C)C(=O)N[C@@H](CC(C)C)C(=O)N[C@@H](CCC(N)=O)C(=O)N[C@@H](C)C(=O)N[C@@H](CCCN=C(N)N)C(=O)N[C@H](C(=O)N[C@@H](C)C(=O)N[C@@H](C)C(=O)N[C@H](C(=O)N[C@@H](CCC(=O)O)C(=O)N[C@@H](C)C(=O)N[C@@H](Cc1ccc(O)cc1)C(=O)N[C@@H](CC(C)C)C(=O)N[C@@H](C)C(=O)N[C@@H](C)C(=O)N[C@@H](CCC(N)=O)C(=O)O)C(C)C)[C@@H](C)CC` (Ac-NNLLRAIEAQQALLAATVAGIAALQARIAAVEAYLAAQ-OH), the inhibition at 20 µM with MT4 [1] stood at 37%.
`CC[C@H](C)[C@H](NC(=O)[C@H](CCCN=C(N)N)NC(=O)[C@H](C)NC(=O)[C@H](CCC(N)=O)NC(=O)[C@H](CC(C)C)NC(=O)[C@H](CCC(N)=O)NC(=O)[C@H](CCCCN)NC(=O)[C@@H](NC(=O)CNC(=O)[C@H](Cc1c[nH]c2ccccc12)NC(=O)[C@@H](NC(=O)[C@@H](NC(=O)[C@H](CC(C)C)NC(=O)[C@H](CCC(N)=O)NC(C)=O)[C@@H](C)O)C(C)C)[C@@H](C)CC)C(=O)O` (Ac-QLTVWGIKQLQARI-OH): the inhibition at 100 µM in the test with MT4 [2] was 0%.
Still for that read-out and setting: to `CC[C@H](C)[C@H](NC(=O)[C@H](CCCN=C(N)N)NC(=O)[C@H](C)NC(=O)[C@H](CCC(N)=O)NC(=O)[C@H](CC(C)C)NC(=O)[C@H](CCC(N)=O)NC(=O)[C@H](CCCCN)NC(=O)[C@@H](NC(=O)CNC(=O)[C@H](Cc1c[nH]c2ccccc12)NC(=O)[C@@H](NC(=O)[C@@H](NC(=O)[C@H](CC(C)C)NC(=O)[C@H](CCC(N)=O)NC(=O)[C@@H](N)CC(C)C)[C@@H](C)O)C(C)C)[C@@H](C)CC)C(=O)O` (H-LQLTVWGIKQLQARI-OH) belongs 21%.
In the test with MT4 [2], `CC[C@H](C)[C@H](NC(=O)[C@H](CCCN=C(N)N)NC(=O)[C@H](C)NC(=O)[C@H](CCC(N)=O)NC(=O)[C@H](CC(C)C)NC(=O)[C@H](CCC(N)=O)NC(=O)[C@H](CCCCN)NC(=O)[C@@H](NC(=O)CNC(=O)[C@H](Cc1c[nH]c2ccccc12)NC(=O)[C@@H](NC(=O)[C@@H](NC(=O)[C@H](CC(C)C)NC(=O)[C@@H](N)CCC(N)=O)[C@@H](C)O)C(C)C)[C@@H](C)CC)C(=O)O` (H-QLTVWGIKQLQARI-OH) came in with an inhibition at 100 µM of 0%.
With `CC[C@H](C)[C@H](NC(=O)CNC(=O)[C@H](Cc1c[nH]c2ccccc12)NC(=O)[C@@H](NC(=O)[C@@H](NC(=O)[C@H](CC(C)C)NC(=O)[C@H](CCC(N)=O)NC(=O)[C@H](CC(C)C)NC(=O)[C@H](CC(C)C)NC(=O)[C@H](Cc1c[nH]cn1)NC(=O)[C@H](CCC(N)=O)NC(=O)[C@H](CCC(N)=O)NC(=O)[C@H](C)NC(=O)[C@H](CCC(=O)O)NC(=O)[C@@H](NC(=O)[C@H](C)NC(=O)[C@H](CCCN=C(N)N)NC(=O)[C@H](CC(C)C)NC(=O)[C@H](CC(C)C)NC(=O)[C@H](CC(N)=O)NC(=O)[C@H](CC(N)=O)NC(C)=O)[C@@H](C)CC)[C@@H](C)O)C(C)C)C(=O)N[C@@H](CCCCN)C(=O)N[C@@H](CCC(N)=O)C(=O)N[C@@H](CC(C)C)C(=O)N[C@@H](CCC(N)=O)C(=O)N[C@@H](C)C(=O)N[C@@H](CCCN=C(N)N)C(=O)N[C@H](C(=O)N[C@@H](C)C(=O)N[C@@H](C)C(=O)N[C@@H](C)C(=O)NCCCCCC(=O)N[C@@H](C)C(=O)N[C@@H](C)C(=O)N[C@@H](C)C(=O)N[C@@H](C)C(=O)N[C@@H](CC(=O)O)C(=O)N[C@@H](CCCCN)C(=O)O)[C@@H](C)CC` (HELM PEPTIDE1{[ac].N.N.L.L.R.A.I.E.A.Q.Q.H.L.L.Q.L.T.V.W.G.I.K.Q.L.Q.A.R.I.A.A.A.[O=C(CCCCCN[*:1])[*:2]].A.A.A.A.D.K}$$$$V2.0), the 50% inhibitory concentration (IC50) in the test with MT4 [3] stood at 6.3 µM.
In the test with MT4 [3], `CC[C@H](C)[C@H](NC(=O)[C@H](CCCN=C(N)N)NC(=O)[C@H](C)NC(=O)[C@H](CCC(N)=O)NC(=O)[C@H](CC(C)C)NC(=O)[C@H](CCC(N)=O)NC(=O)CCCCCNC(=O)CNC(=O)[C@H](Cc1c[nH]c2ccccc12)NC(=O)[C@@H](NC(=O)[C@@H](NC(=O)[C@H](CC(C)C)NC(=O)[C@H](CCC(N)=O)NC(=O)[C@H](CC(C)C)NC(=O)[C@H](CC(C)C)NC(=O)[C@H](Cc1c[nH]cn1)NC(=O)[C@H](CCC(N)=O)NC(C)=O)[C@@H](C)O)C(C)C)C(=O)N[C@@H](CC(C)C)C(=O)N[C@@H](C)C(=O)N[C@H](C(=O)N[C@@H](CCC(=O)O)C(=O)O)C(C)C` (HELM PEPTIDE1{[ac].Q.H.L.L.Q.L.T.V.W.G.[O=C(CCCCCN[*:1])[*:2]].Q.L.Q.A.R.I.L.A.V.E}$$$$V2.0) registered a 50% inhibitory concentration (IC50) of 40 µM.
The same measure, in the same setting: to `CC[C@H](C)[C@H](NC(=O)[C@H](CCCN=C(N)N)NC(=O)[C@H](C)NC(=O)[C@H](CCC(N)=O)NC(=O)[C@H](CC(C)C)NC(=O)[C@H](CCC(N)=O)NC(=O)CCCCCNC(=O)CCCCCNC(=O)CNC(=O)[C@H](Cc1c[nH]c2ccccc12)NC(=O)[C@@H](NC(=O)[C@@H](NC(=O)[C@H](CC(C)C)NC(=O)[C@H](CCC(N)=O)NC(=O)[C@H](CC(C)C)NC(=O)[C@H](CC(C)C)NC(=O)[C@H](Cc1c[nH]cn1)NC(=O)[C@H](CCC(N)=O)NC(C)=O)[C@@H](C)O)C(C)C)C(=O)N[C@@H](CC(C)C)C(=O)N[C@@H](C)C(=O)N[C@H](C(=O)N[C@@H](CCC(=O)O)C(=O)O)C(C)C` (HELM PEPTIDE1{[ac].Q.H.L.L.Q.L.T.V.W.G.[O=C(CCCCCN[*:1])[*:2]].[O=C(CCCCCN[*:1])[*:2]].Q.L.Q.A.R.I.L.A.V.E}$$$$V2.0) belongs 65.7 µM; to `CC[C@H](C)[C@H](NC(=O)[C@H](CCCN=C(N)N)NC(=O)[C@H](C)NC(=O)[C@H](CCC(N)=O)NC(=O)[C@H](CC(C)C)NC(=O)[C@H](CCC(N)=O)NC(=O)CCCCCNC(=O)[C@H](Cc1c[nH]c2ccccc12)NC(=O)[C@@H](NC(=O)[C@@H](NC(=O)[C@H](CC(C)C)NC(=O)[C@H](CCC(N)=O)NC(=O)[C@H](CC(C)C)NC(=O)[C@H](CC(C)C)NC(=O)[C@H](Cc1c[nH]cn1)NC(=O)[C@H](CCC(N)=O)NC(C)=O)[C@@H](C)O)C(C)C)C(=O)N[C@@H](CC(C)C)C(=O)N[C@@H](C)C(=O)N[C@H](C(=O)N[C@@H](CCC(=O)O)C(=O)O)C(C)C` (HELM PEPTIDE1{[ac].Q.H.L.L.Q.L.T.V.W.[O=C(CCCCCN[*:1])[*:2]].Q.L.Q.A.R.I.L.A.V.E}$$$$V2.0), 40 µM.
In the test with MT4 [1], `CCCCCCCCCCCCC(N)C(=O)N[C@H](C(=O)N[C@@H](CCCCN)C(=O)N[C@@H](CCC(N)=O)C(=O)N[C@@H](CC(C)C)C(=O)N[C@@H](CCC(N)=O)C(=O)N[C@@H](C)C(=O)N[C@@H](CCCN=C(N)N)C(=O)N[C@H](C(=O)N[C@@H](CC(C)C)C(=O)N[C@@H](C)C(=O)N[C@H](C(=O)N[C@@H](CCC(=O)O)C(=O)N[C@@H](CCCN=C(N)N)C(=O)N[C@@H](Cc1ccc(O)cc1)C(=O)N[C@@H](CC(C)C)C(=O)N[C@@H](CCCCN)C(=O)N[C@@H](CC(=O)O)C(=O)N[C@@H](CCC(N)=O)C(=O)O)C(C)C)[C@@H](C)CC)[C@@H](C)CC` (stereo in doubt; 21) gave an Inhibition of 9%.
As to `CCCCCCCCCCCCC(N)C(=O)N[C@H](C(=O)N[C@@H](CCCCN)C(=O)N[C@@H](CCC(N)=O)C(=O)N[C@@H](CC(C)C)C(=O)N[C@@H](CCC(N)=O)C(=O)N[C@@H](C)C(=O)N[C@@H](CCCN=C(N)N)C(=O)N[C@H](C(=O)N[C@@H](CC(C)C)C(=O)N[C@@H](C)C(=O)N[C@H](C(=O)N[C@@H](CCC(=O)O)C(=O)N[C@@H](CCCN=C(N)N)C(=O)N[C@@H](Cc1ccc(O)cc1)C(=O)N[C@@H](CC(C)C)C(=O)N[C@@H](CCCCN)C(=O)N[C@@H](CC(=O)O)C(=O)N[C@@H](CCC(N)=O)C(=O)O)C(C)C)[C@@H](C)CC)[C@@H](C)CC` (stereo in doubt; 22), the Inhibition in the test with MT4 [1] was determined as 0%.

Usually inhibition stands for the percentage by which the read-out fell short of the control. The term IC50 denotes the concentration that gives 50% inhibition. Low values mean greater potency, high ones weaker potency. As a reminder, the Inhibition is the share of the control response that was lost under treatment. Low readings indicate a response near the control, high ones a response far below the control.
